# Measurements as given in ChEMBL document CHEMBL1144709, “Cycloartane-type triterpenoids from the resinous exudates of Commiphora opobalsamum” (J Nat Prod, 2008).
# Legend:
# DU-145 = assay: Cytotoxicity against human DU145 cells by MTT assay; type: functional, cell-based
# In short: (§1)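 Cells in 96-well plates exposed to test compounds for 48 h. MTT (5 mg/mL in PBS) then added and plates held 2 h at 37 °C under 5% CO2. Absorbance read at 570 nm and IC50 values reported.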
# PC-3 = assay: Cytotoxicity against human PC3 cells by MTT assay; type: functional, cell-based; in short: as §1
Structure (SMILES),IC50 (DU-145),IC50 (PC-3)
C[C@H](C/C=C/C(C)(C)O)[C@H]1CC[C@@]2(C)[C@@H]3CC[C@H]4C(C)(C)[C@@H](O)[C@H](O)[C@H](O)[C@@]45C[C@@]35CC[C@]12C,34.7 µM,10.3 µM
CC(C)=CCC[C@@H](C)[C@H]1CC[C@@]2(C)[C@@H]3CC[C@H]4C(C)(C)[C@@H](O)C[C@H](O)[C@@]45C[C@@]35CC[C@]12C,> 50 µM,> 50 µM
CC(C)=CCC[C@@H](C)[C@H]1CC[C@@]2(C)[C@@H]3CC[C@H]4C(C)(C)[C@@H](OC(=O)CC(C)C)[C@H](O)[C@H](O)[C@@]45C[C@@]35CC[C@]12C,> 50 µM,28.4 µM
CC(=O)O[C@H]1[C@H](O)[C@H](O)[C@]23C[C@]24CC[C@]2(C)[C@@H]([C@H](C)CCC=C(C)C)CC[C@@]2(C)[C@@H]4CC[C@H]3C1(C)C,20.7 µM,15.4 µM
CC(C)=CCC[C@@H](C)[C@H]1CC[C@@]2(C)[C@@H]3CC[C@H]4C(C)(C)[C@H](O)[C@H](O)[C@H](O)[C@@]45C[C@@]35CC[C@]12C,> 50 µM,> 50 µM
CC(=O)O[C@H]1[C@@H](O)[C@H](O)C(C)(C)[C@@H]2CC[C@@H]3[C@]4(CC[C@]5(C)[C@@H]([C@H](C)CCC=C(C)C)CC[C@@]35C)C[C@]124,> 50 µM,13.4 µM
CC(C)=CCC[C@@H](C)[C@H]1CC[C@@]2(C)[C@@H]3CC[C@H]4C(C)(C)[C@@H](O)[C@H](O)[C@H](O)[C@@]45C[C@@]35CC[C@]12C,37.2 µM,10.1 µM
